# This is a sample that favours compounds with a hit; in the whole collection about 1.9% have one here.
# M4 antag: antagonists of human muscarinic M4 receptor (CHRM4). inhibition, % at 3 µM. 360,000 tested, 0.73% active. CHO-hM4 cells, ACh EC80, Fluo-8 calcium fluorescence. P08173;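 active means inhibition above its plate's cutoff, the mean inhibition of sample wells plus 3 SD, cut at about 27% in these data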;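 further: 0% = acetylcholine EC80 with DMSO and 100% = DMSO without agonist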
# Target sequence (P08173 whole entry, looked up): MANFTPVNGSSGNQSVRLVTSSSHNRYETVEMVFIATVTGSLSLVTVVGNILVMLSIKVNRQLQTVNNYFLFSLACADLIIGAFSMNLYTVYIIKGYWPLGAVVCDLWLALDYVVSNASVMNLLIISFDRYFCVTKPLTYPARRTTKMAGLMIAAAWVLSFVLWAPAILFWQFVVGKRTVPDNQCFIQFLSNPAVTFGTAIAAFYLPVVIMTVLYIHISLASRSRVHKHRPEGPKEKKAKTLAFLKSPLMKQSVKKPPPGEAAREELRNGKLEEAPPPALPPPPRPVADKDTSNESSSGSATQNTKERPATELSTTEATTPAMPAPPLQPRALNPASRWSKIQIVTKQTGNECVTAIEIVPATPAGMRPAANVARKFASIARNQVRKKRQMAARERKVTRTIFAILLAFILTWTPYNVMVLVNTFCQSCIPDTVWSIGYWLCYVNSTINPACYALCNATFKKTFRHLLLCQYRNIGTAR
# M4 ag: CHRM4 agonism in calcium assay; P08173; CHO-K1 hM4/Gqi5, Fluo-8 calcium fluorescence; vehicle 0%, full acetylcholine response 100%; activation, % at 3 µM; 360,000 tested, 0.14% active;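 active means activation above the run mean over all test wells plus 3 SD, cut at about 32% in these data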;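 further: peak over basal fluorescence ratio per well then scaled between controls; 0% = DMSO wells and 100% = acetylcholine at EC100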
# M5 PAM: potentiates acetylcholine response at human M5 receptor; P08912; CHO-K1 hM5, Fluo-8 calcium, ACh EC20 PAM; 0% = ACh EC20, 100% = ACh EC100; activation, % at 3 µM; 360,000 tested, 0.3% active; AID 624038;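 active means activation above the run cutoff, the mean activation of all test compounds plus 3 SD, cut at about 18% in these data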
#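 Assay system: CHO-K1 hM5 cells / Incubation: Fluo-8 loading 80 min at 37 °C plus 30 min room temperature / Technique: Fluo-8 calcium dye fluorescence, kinetic read / Repeats: single replicate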
# CHRM5 antagonist: blocks acetylcholine activation of human M5 receptor | inhibition, % at 3 µM | CHO-hM5 cells, Fluo-8 calcium fluorescence, ACh EC80 | 360,000 tested, 0.59% active;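 active means inhibition above a per-plate cutoff, the mean of that plate's test compounds plus 3 SD, cut at about 27% in these data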;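 further: 0% = acetylcholine EC80 with DMSO and 100% = DMSO without agonist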
# M4 PAM: CHRM4 positive allosteric modulation; AID 624126; CHO-K1 hM4/Gqi5, Fluo-8 calcium fluorescence, ACh EC20; 0% = ACh EC20, 100% = maximal ACh; 360,000 tested, 0.4% active; P08173; activation, % at 3 µM;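 active means activation above its plate's cutoff, the mean activation of sample wells plus 3 SD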
# M5 ag: agonists of human muscarinic M5 receptor (CHRM5); CHO-K1 hM5 cells, Fluo-8 calcium fluorescence; 0% DMSO wells, 100% maximal acetylcholine response; activation, % at 3 µM; P08912; 360,000 tested, 0.19% active;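 active means activation above the run's mean over test compounds plus 3 SD, cut at about 23% in these data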;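 further: signal is peak over basal fluorescence ratio across the kinetic read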
# Numbers without * were called inactive; ! = repeats disagree.
SMILES,M4 antag,M4 ag,M5 PAM,CHRM5 antagonist,M4 PAM,M5 ag
Cc1c(Cl)c([N+](=O)[O-])nn1CC(=O)N1CCN(Cc2ccccc2)CC1,0,1,-2,-2,0,-2
COc1ccc(-n2nnc3c(=O)n(CC(=O)N4CCCc5ccccc54)cnc32)cc1,1,0,-3,2,-2,0
O=C(Nc1c(F)cccc1F)c1cnc(N2CCN(c3ccccn3)CC2)c2ccccc12,4,19,-20,14,-15,0
Cc1cccc(OC(=O)NCCOC(=O)N(O)c2ccc(Cl)cc2)c1,10,12,-13,32*,16,7
COCCn1cnc2c1c(=O)[nH]c(=O)n2Cc1ccccc1,-6,2,-1,9,3,-2
CC1=NN(C(=O)CSCc2ccccc2)C(O)(c2ccc(Cl)cc2)C1 (stereo unspecified),-3,1,4,3,4,-4
O=C(CNS(=O)(=O)c1ccccc1)NCC(=O)OCc1ccc(Cl)cc1,-3,1,-8,9,-8,-4
CCN(CC)CCNC(=O)C1c2cc(OC)c(OC)cc2C(=O)N(C)C1c1cccs1 (stereo unspecified),1,0,0,9,-1,-2
CCCCc1c(-c2ccc(OC)cc2)ncn1CCc1ccccc1OC,33*,10,-21,10,-13,2
O=C(CCn1c(=S)[nH]c2ccccc2c1=O)NCC1CCCO1 (stereo unspecified),-25,1,-4,-3,19*,2
CC[C@]12c3[nH]c4ccc(OC)cc4c3CCN1C(=O)C(CC(=O)NCc1ccc(OC)c(OC)c1)C[C@@H]2C(=O)N1CCN(C(=O)C2CC2)CC1 (stereo partly specified),29*,-1,3,-13,-12,1
Cc1nn(CC(=O)NCCCN2CCC(Cc3ccccc3)CC2)c(=O)c2cc(-c3ccccc3)nn12,17,10,-5,7,-14,-6
CCCn1c(SCC(=O)Nc2ccc(OCC)cc2)nnc1C(C)C,8,1,19*,-4,-2,-3
Cc1cc(-c2ccccc2)nc(Nc2nc3c(C)cccc3c(=O)[nH]2)n1,-4,2,5,1,7,-2
O=C(CCCN1C(=O)/C(=C\c2cccs2)SC1=S)Nc1cccc(C(=O)O)c1,-20,1,0,-5,21*,-2
CC(CCCN(C)C)C(Cc1ccccc1)c1ccccc1 (stereo unspecified),29*,10,-35,31*,-17,-18
Cc1cc(C)nc(NC(=O)c2ccccc2O)n1,-3,1,-7,7,-3,-1
CNC(=O)c1c(NC(=O)c2cccc(N3C(=O)CCC3=O)c2)sc2c1CCCC2,3,2,-7,-1,-10,1
O=C(NCCCn1ccnc1)c1cc2ccccc2o1,-9,1,-1,6,2,0
CCN(CC)c1nc(Oc2ccc(=O)[nH]n2)nc(N2CCOCC2)n1,-1,1,1,5,7,2
O=C1NCCN1CCNc1nc(NCc2ccccc2)nc2ccsc12,52*,46*,-19,22,-15,20
Cn1c(CCc2ccccc2)n[nH]c1=S,-9,1,10,0,0,-3
O=C(CN1CCc2ccccc2C1)Nc1ccc(F)cc1,3,1,3,1,-3,4
CCCCC(=O)Nc1ccc2c(c1)nc1n2CCOC1,-9,0,-1,-5,2,-1
CC(C)N1CSC(=S)N(Cc2ccccc2)C1,-5,1,18*,-16,11,5
SMILES,M4 antag,M4 ag,M5 PAM,CHRM5 antagonist,M4 PAM,M5 ag
C/C(=N\Nc1c(F)c(F)c(Br)c(F)c1F)c1ccncc1,-18,1,3,5,15*,-11
C[C@H](CO)N1C[C@H](C)[C@@H](CN(C)C(=O)Nc2ccc3c(c2)OCO3)Oc2c(NC(=O)Nc3ccc(C(F)(F)F)cc3)cccc2C1=O,30*,31,-35,17,-7,7
COC(=O)c1c(NC(=O)C2=COCCO2)sc(C)c1C,7,0,-1,6,25*,-5
COc1cc(NC(=O)c2ccc(-c3ccc(F)c(F)c3)c3ccoc23)cc(OC)c1OC,-8,1,-3,3,5,-1
O=C(CSc1ccc2ccccc2n1)NCCC1=CCCCC1,-12,-2,-13,30*,-6,-8
Cc1ccc(NC(=O)COC(=O)Cc2c[nH]c3ccccc23)cc1C,5,3,3,4,5,-6
CCc1nnc(NC(=O)c2cc(-c3ccccn3)nc3ccccc23)s1,-2,1,2,5,19*,5
CN1CCc2cccc3c2C1Cc1ccc(O)c(O)c1-3 (stereo unspecified),5,3,-7,4,-8,36*
COc1ccc2c(c1)OC[C@H]1[C@H]2N2C(=O)c3cc(Cl)ccc3NC(=O)[C@@]2(C)[C@H]1c1ccccc1,36*,2,-9,11,-7,-1
Cn1c(N)c(C(=O)COC(=O)/C=C/c2ccc(Cl)cc2Cl)c(=O)n(C)c1=O,10,1,-2,-1,-1,1
O=C(c1cccc(S(=O)(=O)N2CCCCC2)c1)N1CCN(c2ccccc2)CC1,12,3,-6,21,-4,-1
Cc1cc(C)n(-c2n[nH]c(C)c2[N+](=O)[O-])n1,0,1,5,6,-2,0
O=[N+]([O-])c1ccc(-c2cccnc2)cc1,3,1,18*,4,1,2
O=C(COC(=O)COc1ccc(Cl)cc1Cl)NC1CCCC1,0,2,4,4,7,-3
CCCCc1nc2c(C)c(N)cnc2n1Cc1cccc([N+](=O)[O-])c1,11,1,-5,10,-5,-7
CC(C)OC(=O)n1c(=S)oc2ccccc21,2,0,-3,3,7,0
Cc1oc2c(CN3CCCC3)c(O)ccc2c(=O)c1-c1ccc(Cl)cc1,70*,2,-1,-1,-19,-1

# Assay outcomes as filed in PubChem BioAssay.
